This is an account of results in publication PMC11904669 (ACS Omega, 2025).

The subject of one series is α-SMA. As to the kind of experiment: Western blot of α-SMA in TGF-β-induced LX2 cells. Type of series: cell-based, human. The note with it: TGF-β-treated LX2 cells, 10 μM, 24 h, Western blot (Figure 4). The method in brief:
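LX2 human hepatic stellate cells were grown in DMEM with 10% FBS and 1% penicillin-streptomycin at 37 °C, 5% CO2. Cells were induced with TGF-β (10 ng/mL) with or without 10 μM test compound for 24 h. Lysates in RIPA buffer were BCA-quantified, run on SDS-PAGE and transferred to PVDF. Primary antibody was applied overnight at 4 °C, then ECL detection. Densitometry was normalized to GAPDH; n = 3.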

In another series the test system is COL1α1. The series can be described thus: Western blot of COL1α1. The series is classed as cell-based, human. Conditions: TGF-β-treated LX2 cells, 10 μM, 24 h, Western blot (Figure 4).
Another series deals with p-Smad3. As to the kind of experiment: Western blot of p-Smad3/Smad3 in liver, CCl4-induced liver fibrosis model. Type of series: in vivo, mouse. The note with it: CCl4 mice, 250 μg/kg i.p. daily for 4 weeks. The method in brief:
(§1)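 Male C57BL/6J mice with CCl4 fibrosis (20% in corn oil s.c., every 2 days, 8 weeks) received test compound 250 μg/kg i.p. daily over the final 4 weeks. Liver tissue was snap-frozen and stored at −80 °C, then lysed in RIPA buffer and BCA-quantified. Samples went through SDS-PAGE and PVDF transfer, overnight primary antibody at 4 °C, and ECL. Phospho-protein densitometry was normalized to GAPDH; n = 5.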
On the technique in general: Immunoblotting shows a protein as a band on a membrane.

The next series has as its system p-ERK. As to the kind of experiment: Western blot of p-Erk/Erk in liver, CCl4-induced liver fibrosis model. The series is classed as in vivo, mouse. Conditions: CCl4 mice, 250 μg/kg i.p. daily for 4 weeks. The method in brief:
as §1

Series [1] deals with CCl4-induced liver fibrosis model. The series can be described thus: SOD in liver tissue, CCl4-induced liver fibrosis model. The series is classed as in vivo, mouse. Conditions: CCl4 mice, 250 μg/kg i.p. daily for 4 weeks, n = 5.
For the next series, the system named is C57BL/6J mice. As to the kind of experiment: General observation of mice during peptide treatment. Type of series: in vivo, mouse. Conditions: CCl4 mice, 250 μg/kg i.p. daily for 4 weeks. The method in brief:
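Male C57BL/6J mice (6–8 wk, 20–24 g) received 20% CCl4 in corn oil s.c. (5 mL/kg) every 2 days for 8 weeks, with corn-oil-injected controls. Test compound was given i.p. at 250 μg/kg daily over the last 4 weeks. Appearance, behavior and food intake were observed, and body weight was monitored (n = 5−7).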

Series [2] concerns CCl4-induced liver fibrosis model. The series can be described thus: GSH in liver tissue, CCl4-induced liver fibrosis model. Type of series: in vivo, mouse. The note with it: CCl4 mice, 250 μg/kg i.p. daily for 4 weeks, n = 5.
The test system is the same in series [3]. The series can be described thus: Serum AST, CCl4-induced liver fibrosis model. Type of series: in vivo, mouse. The note with it: CCl4 mice, 250 μg/kg i.p. daily for 4 weeks. The method in brief:
(§2)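 CCl4 (20% in corn oil, s.c., every 2 days, 8 weeks) fibrotic male C57BL/6J mice received test compound 250 μg/kg i.p. daily for the last 4 weeks. After the final dose, mice were fasted 9 h and euthanized 8 h later. Blood was drawn retro-orbitally under anesthesia and spun at 1000g for 15 min; serum was stored at −80 °C. ALT or AST was measured by commercial kit; n = 5.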

For series [4] the test system is unchanged. The series can be described thus: Serum ALT, CCl4-induced liver fibrosis model. The series is classed as in vivo, mouse. Conditions: CCl4 mice, 250 μg/kg i.p. daily for 4 weeks. The method in brief: as §2
Another series in a line: Serum stability analysis. Type of series: in vitro ADME. The method in brief: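 Peptide (5 mM) was incubated in mouse serum at 37 °C for 0, 0.25, 1, 2, 4, 8, 16 and 24 h. Reactions were quenched with ice-cold acetonitrile, vortexed 10 s and left 1 min. Water containing 1% TFA was then added, the mix was centrifuged at 13,000g for 10 min, and the supernatant was collected for analysis.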

The test system of series [5] is CCl4-induced liver fibrosis model. As to the kind of experiment: Liver histology. The note with it: CCl4 mice, 250 μg/kg i.p. daily for 4 weeks. The series is classed as in vivo, mouse. The method in brief:
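CCl4 model: male C57BL/6J mice, s.c. 20% CCl4 in corn oil every 2 days for 8 weeks, test compound 250 μg/kg i.p. daily during the last 4 weeks. Livers were fixed in 10% formaldehyde, deparaffinized and rehydrated. Sections got H&E, Sirius red (10 fields at 20× per liver) and IHC for α-SMA and COL1α1. Positive area was quantified excluding large bile ducts and vessels; n = 5.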

The test system is the same in series [6]. The series can be described thus: Hydroxyproline in liver tissue, CCl4-induced liver fibrosis model. Type of series: in vivo, mouse. The note with it: CCl4 mice, 250 μg/kg i.p. daily for 4 weeks, n = 5. The method in brief:
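Liver fibrosis was induced in male C57BL/6J mice (6–8 wk) by s.c. 20% CCl4 in corn oil (5 mL/kg) every 2 days for 8 weeks, with corn-oil controls. Test compound was given at 250 μg/kg i.p. daily for the final 4 weeks. Livers were snap-frozen in liquid nitrogen, kept at −80 °C, and assayed for hydroxyproline; n = 5.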

For the next series, the system named is FN and COL1α1. As to the kind of experiment: Western blot of FN and COL1α1 in TGF-β-induced LX2 cells. Type of series: cell-based, human. The note with it: 10 μM.
The test system of a further series is LX2 cells. The series can be described thus: CCK-8 assay of cell growth. The series is classed as cell-based, human. Conditions: high concentration 64.0 μM. Background: Formazan colour is commonly taken as a measure of viable cells.

*1 amine or outer side, *2 acyl side, *3 side chain or, on linkers, in order; H or OH if unused. Where a SMILES comes first, the peptide text is derived from it. Where no end group is shown, it is not given here. Side-chain parts run from the residue outwards. The star is where a group is joined. C20 diacid = O=C(O)CCCCCCCCCCCCCCCCCCC(=O)*; γGlu = O=C(O)[C@H](CCC(=O)[*:2])N[*:1]; PEG2 = NCCOCCOCCC(=O)O

What is called half-life is the time needed for the level to fall by half in the phase considered. Regarding `CC(C)C[C@H](NC(=O)[C@@H]1CCCN1C(=O)[C@H](Cc1ccccc1)NC(=O)CNC(=O)[C@@H]1CCCN1C(=O)[C@H](C)NC(=O)[C@H](CCCCNC(=O)CCOCCOCCNC(=O)CCOCCOCCNC(=O)CC[C@H](NC(=O)CCCCCCCCCCCCCCCCCCC(=O)O)C(=O)O)NC(=O)CNC(=O)[C@H](Cc1ccccc1)NC(=O)[C@@H](N)[C@@H](C)O)C(=O)NCC(=O)N[C@@H](CO)C(N)=O` [S6-FA] (H-TFGK([PEG2-PEG2-γGlu-C20 diacid])APGFPLGS-NH2), in the series on α-SMA, the “expression of α-SMA” value is reported as “conspicuously decreased”. For the same molecule, the “expression of COL1α1” value with COL1α1 is “conspicuously decreased”. Further, the “phosphorylation of Smad3 in liver” value in the series on p-Smad3 is “effectively inhibited”. The “phosphorylation of ERK in liver” value in the series on p-ERK is recorded as “effectively inhibited”. Besides, in [1], the “content of SOD in liver tissue versus CCl4 group” value was “significantly higher”. The “appearance, behavior, food intake, body weight” value in the series with C57BL/6J mice is recorded as “no abnormalities”. For the same molecule, in [2], the “content of GSH in liver tissue versus CCl4 group” value was “significantly higher”. Also, in series [3], the “AST serum level” value is “remarkably reduced”. For the same molecule, the “ALT serum level” value in series [4] is “remarkably reduced”. This molecule also gave a half-life at 5 mM in “Serum stability analysis” (mouse) of around 24 h. Besides, the “collagen deposition (Sirius red)” value in series [5] (n = 5) was “more efficacious outcomes in reducing collagen deposition compared to T6-S”. Moreover, the “fibrosis markers α-SMA and COL1α1 (IHC)” value in [5] (versus control group and T6-S group) is on record as “notably lower”. The “HYP content in liver tissue” value in series [6] is given as “significantly decreased”.
Consider `CC(C)C[C@@H]1NC(=O)[C@@H]2CCCN2C(=O)[C@H](Cc2ccccc2)NC(=O)CNC(=O)[C@@H]2CCCN2C(=O)[C@H](C)NC(=O)CNC(=O)CNC(=O)[C@H](Cc2ccccc2)NC(=O)[C@H]([C@@H](C)O)NC(=O)[C@H](CO)NC(=O)CNC1=O` [S19] (cyclo(APGFPLGSTFGG)), for which the “effect on expression of FN and COL1α1” value with FN and COL1α1 was “diminished the inhibitory impacts”.
Turning to TFGGAPGFPLGS [T6-S], the “peptide detectable by HPLC after incubation in serum” value in “Serum stability analysis” (mouse serum, 37 °C, 5 mM peptide, RP-HPLC-MS, 1 h) was determined as 50%. Besides, the “growth of LX2 cells (CCK-8)” value with LX2 cells is “did not affect the growth”.
With “TFGGAPGFPLGSPLSSVFPR [T6, reference compound]”, the “growth of LX2 cells (CCK-8)” value in the series on LX2 cells was “did not affect the growth”.
For TFGKAPGFPLGS [S6], the “appearance, behavior, food intake, body weight” value in the series with C57BL/6J mice is on record as “no abnormalities”.
